Source: article PMC2998688 (British Journal of Pharmacology, 2010)
“And” between values parts separate entries of the source, which are not always exact repeats. Identical values can stand only once.

Legend:
[1] = molecular target: rat IP3R1 (recombinant, expressed in DT40 cells) (Rattus norvegicus, UniProt P29994); test: Ca2+ release from intracellular stores of permeabilized DT40-IP3R1 cells; assay type: cell-based; conditions: for fold more potent than IP3 in functional assays: Ca2+ release, relative to IP3
rat IP3R1 (recombinant, expressed in DT40 cells), sequence (P29994 1-2735 isoform P29994-2): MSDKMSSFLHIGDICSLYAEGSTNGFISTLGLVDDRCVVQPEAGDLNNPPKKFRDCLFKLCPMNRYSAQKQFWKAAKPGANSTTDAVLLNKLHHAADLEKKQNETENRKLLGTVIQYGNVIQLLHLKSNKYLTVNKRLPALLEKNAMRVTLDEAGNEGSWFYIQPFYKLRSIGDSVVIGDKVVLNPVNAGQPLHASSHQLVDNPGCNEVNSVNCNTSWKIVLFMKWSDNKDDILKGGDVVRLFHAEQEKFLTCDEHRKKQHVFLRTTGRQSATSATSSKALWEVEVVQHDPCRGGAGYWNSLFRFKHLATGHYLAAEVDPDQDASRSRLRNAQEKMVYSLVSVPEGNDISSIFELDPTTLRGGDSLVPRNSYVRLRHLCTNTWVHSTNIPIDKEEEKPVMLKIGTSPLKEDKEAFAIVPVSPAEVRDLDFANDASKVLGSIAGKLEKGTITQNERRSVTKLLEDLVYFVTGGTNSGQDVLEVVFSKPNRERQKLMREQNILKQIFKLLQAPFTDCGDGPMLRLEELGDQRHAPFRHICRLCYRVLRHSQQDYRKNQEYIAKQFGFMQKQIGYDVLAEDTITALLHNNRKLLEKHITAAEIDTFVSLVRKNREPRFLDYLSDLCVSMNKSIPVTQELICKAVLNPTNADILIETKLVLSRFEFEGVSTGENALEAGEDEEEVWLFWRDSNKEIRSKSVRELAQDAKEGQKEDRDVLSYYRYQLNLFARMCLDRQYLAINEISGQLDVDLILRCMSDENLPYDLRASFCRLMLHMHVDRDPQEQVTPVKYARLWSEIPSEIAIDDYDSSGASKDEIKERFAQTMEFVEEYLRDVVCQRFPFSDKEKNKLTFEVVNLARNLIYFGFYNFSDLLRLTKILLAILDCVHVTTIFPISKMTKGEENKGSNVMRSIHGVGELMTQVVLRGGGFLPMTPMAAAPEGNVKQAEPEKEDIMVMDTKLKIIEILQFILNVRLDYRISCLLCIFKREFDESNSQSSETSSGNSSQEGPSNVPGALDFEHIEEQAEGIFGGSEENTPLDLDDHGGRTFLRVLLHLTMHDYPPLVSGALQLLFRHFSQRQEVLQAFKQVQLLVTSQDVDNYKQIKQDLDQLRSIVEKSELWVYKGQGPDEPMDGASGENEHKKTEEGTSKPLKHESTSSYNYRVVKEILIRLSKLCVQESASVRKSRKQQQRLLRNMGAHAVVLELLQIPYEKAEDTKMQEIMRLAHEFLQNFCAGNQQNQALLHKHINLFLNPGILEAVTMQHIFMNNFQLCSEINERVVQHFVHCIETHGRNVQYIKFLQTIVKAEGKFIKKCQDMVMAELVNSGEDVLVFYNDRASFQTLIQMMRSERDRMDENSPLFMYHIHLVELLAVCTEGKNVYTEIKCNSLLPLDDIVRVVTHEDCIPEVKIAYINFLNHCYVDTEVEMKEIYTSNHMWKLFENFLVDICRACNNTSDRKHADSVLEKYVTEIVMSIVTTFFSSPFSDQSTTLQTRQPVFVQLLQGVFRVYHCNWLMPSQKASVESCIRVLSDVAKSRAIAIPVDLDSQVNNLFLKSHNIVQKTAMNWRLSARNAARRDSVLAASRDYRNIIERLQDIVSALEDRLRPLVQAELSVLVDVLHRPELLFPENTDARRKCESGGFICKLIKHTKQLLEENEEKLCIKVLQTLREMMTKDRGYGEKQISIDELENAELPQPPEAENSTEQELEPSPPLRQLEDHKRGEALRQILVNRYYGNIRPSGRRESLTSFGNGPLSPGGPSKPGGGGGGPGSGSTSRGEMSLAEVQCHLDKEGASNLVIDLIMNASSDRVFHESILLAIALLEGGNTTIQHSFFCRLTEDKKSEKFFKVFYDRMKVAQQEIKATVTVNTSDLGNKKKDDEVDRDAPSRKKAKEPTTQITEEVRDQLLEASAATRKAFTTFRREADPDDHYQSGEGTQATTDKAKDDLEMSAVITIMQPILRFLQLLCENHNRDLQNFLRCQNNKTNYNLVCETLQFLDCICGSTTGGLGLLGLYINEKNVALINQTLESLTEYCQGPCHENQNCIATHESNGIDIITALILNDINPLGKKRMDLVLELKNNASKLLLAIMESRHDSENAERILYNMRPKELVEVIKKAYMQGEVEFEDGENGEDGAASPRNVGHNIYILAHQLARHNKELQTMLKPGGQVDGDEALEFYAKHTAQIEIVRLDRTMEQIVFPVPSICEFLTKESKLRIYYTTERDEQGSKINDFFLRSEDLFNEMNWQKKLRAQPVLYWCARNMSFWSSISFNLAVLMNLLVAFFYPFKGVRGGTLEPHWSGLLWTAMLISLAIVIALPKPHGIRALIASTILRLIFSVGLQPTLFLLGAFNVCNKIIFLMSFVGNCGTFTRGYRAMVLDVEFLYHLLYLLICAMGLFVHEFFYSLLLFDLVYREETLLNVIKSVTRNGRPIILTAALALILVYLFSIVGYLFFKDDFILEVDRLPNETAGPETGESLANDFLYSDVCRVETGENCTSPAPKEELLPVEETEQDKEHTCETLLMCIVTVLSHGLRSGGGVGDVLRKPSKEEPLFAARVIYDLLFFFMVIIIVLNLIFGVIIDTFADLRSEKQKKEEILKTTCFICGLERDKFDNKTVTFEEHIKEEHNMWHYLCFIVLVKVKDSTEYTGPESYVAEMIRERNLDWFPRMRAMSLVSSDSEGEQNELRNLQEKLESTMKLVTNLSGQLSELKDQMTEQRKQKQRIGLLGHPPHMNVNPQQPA

IP3R1^R568Q = IP3R1^R568Q (Rattus norvegicus, UniProt P29994, DEL318-332/R568Q); test: Ca2+ release from permeabilized DT40 cells expressing only IP3R1^R568Q; assay type: cell-based
Summary of the method: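 Mag-fluo-4 AM (20 µM, 1 h, 20°C) loaded into DT40 cells lacking endogenous IP3R and stably expressing mutant rat IP3R1. Cells were saponin-permeabilized (10 µg·mL−1) into Mg2+-free CLM with 10 µM FCCP, free Ca2+ ~220 nM. Stores were loaded with 1.5 mM MgATP before test compound was added. Fluorescence was read at 485/520 nm, 20°C. Release is a fraction of ATP-dependent uptake, Hill-fitted for EC50, with ΔpEC50 versus wild type from log values. Three determinations per experiment, 4–6 experiments.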

IP3R1^R504Q = IP3R1^R504Q (Rattus norvegicus, UniProt P29994, DEL318-332/R504Q); test: Ca2+ release from permeabilized DT40 cells expressing only IP3R1^R504Q; assay type: cell-based
full-length IP3R1 = full-length IP3R1 (Rattus norvegicus, UniProt P29994); assay type: binding; conditions: full-length IP3R1, TEM
[2] = molecular target: NT (residues 1–604) of IP3R1 (Rattus norvegicus, UniProt P29994, DEL318-332); test: Equilibrium-competition 3H-IP3 binding to the NT fragment; conditions: for Binding ΔpKd, IP3 / AdA: pair IP3 / AdA
NT (residues 1–604) of IP3R1, sequence (P29994 1-589 isoform P29994-2 limits assumed, stated change not applied): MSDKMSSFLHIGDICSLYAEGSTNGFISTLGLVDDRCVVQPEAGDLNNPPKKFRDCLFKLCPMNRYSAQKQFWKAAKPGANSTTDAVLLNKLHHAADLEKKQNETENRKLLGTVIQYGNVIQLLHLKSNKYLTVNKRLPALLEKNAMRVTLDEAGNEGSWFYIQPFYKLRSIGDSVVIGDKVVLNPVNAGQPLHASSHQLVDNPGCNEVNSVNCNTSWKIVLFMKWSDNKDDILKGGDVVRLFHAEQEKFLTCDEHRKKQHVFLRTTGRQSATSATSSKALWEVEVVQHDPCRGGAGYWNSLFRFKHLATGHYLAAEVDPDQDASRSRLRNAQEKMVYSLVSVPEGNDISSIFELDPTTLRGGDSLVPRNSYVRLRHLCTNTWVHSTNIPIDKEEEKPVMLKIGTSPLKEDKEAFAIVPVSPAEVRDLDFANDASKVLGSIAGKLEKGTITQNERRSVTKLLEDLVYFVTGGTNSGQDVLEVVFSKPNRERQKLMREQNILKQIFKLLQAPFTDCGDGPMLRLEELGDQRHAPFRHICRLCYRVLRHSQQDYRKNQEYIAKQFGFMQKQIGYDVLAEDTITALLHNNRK
Summary of the method: (§1)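 Rat IP3R1 N-terminal fragment (residues 1–604, lacking S1 site), His6-tagged, wild type or point mutant, expressed in E. coli BL21(DE3) as bacterial lysate (~1–10 µg protein). Competed against 1.5 nM 3H-IP3 for 5 min at 4°C in TEM (50 mM Tris, 1 mM EDTA, pH 8.3) or, for wild-type NT only, CLM (pH 7.0). Counted after PEG precipitation. Hill fit; Kd by Cheng–Prusoff; ΔpKd from log values.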

[3] = molecular target: NT^R568Q fragment of IP3R1 (Rattus norvegicus, UniProt P29994, DEL318-332/R568Q); test: Equilibrium-competition 3H-IP3 binding to NT^R568Q
Summary of the method: as §1

[4] = molecular target: NT^R504Q fragment of IP3R1 (Rattus norvegicus, UniProt P29994, DEL318-332/R504Q); test: Equilibrium-competition 3H-IP3 binding to NT^R504Q; conditions: TEM
NT^R504Q fragment of IP3R1, sequence (P29994 1-589 isoform P29994-2 R489Q limits assumed): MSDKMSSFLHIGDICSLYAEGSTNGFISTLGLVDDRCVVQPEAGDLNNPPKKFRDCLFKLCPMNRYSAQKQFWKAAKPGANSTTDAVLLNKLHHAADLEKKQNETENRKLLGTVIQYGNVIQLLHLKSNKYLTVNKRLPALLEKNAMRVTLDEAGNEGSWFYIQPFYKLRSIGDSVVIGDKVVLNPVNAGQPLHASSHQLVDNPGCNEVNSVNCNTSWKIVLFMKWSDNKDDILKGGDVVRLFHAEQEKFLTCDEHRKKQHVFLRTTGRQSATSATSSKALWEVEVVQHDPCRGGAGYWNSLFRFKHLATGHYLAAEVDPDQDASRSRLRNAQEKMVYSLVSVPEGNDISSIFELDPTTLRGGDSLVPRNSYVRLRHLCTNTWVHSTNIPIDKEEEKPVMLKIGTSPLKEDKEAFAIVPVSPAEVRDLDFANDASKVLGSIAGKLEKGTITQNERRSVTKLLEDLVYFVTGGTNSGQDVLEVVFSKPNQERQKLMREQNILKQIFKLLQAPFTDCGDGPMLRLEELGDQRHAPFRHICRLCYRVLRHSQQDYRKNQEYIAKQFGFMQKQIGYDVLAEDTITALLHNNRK
Summary of the method: as §1

[5] = molecular target: IBC (IP3-binding core, residues 224–604 of IP3R1) (Rattus norvegicus, UniProt P29994); test: Equilibrium-competition 3H-IP3 binding to the IBC; conditions: CLM
IBC (IP3-binding core, residues 224–604 of IP3R1), sequence (P29994 224-604): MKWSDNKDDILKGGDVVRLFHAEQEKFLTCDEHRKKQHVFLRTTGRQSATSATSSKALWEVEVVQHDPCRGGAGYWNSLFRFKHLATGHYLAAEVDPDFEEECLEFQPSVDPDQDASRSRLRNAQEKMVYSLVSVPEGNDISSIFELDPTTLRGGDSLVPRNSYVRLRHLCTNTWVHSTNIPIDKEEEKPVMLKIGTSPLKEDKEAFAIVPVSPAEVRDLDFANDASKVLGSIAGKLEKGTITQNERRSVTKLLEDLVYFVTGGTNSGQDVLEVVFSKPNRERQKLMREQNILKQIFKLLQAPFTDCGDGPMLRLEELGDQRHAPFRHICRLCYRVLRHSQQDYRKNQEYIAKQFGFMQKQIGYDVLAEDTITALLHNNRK
Summary of the method: (§2)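 His6-tagged rat IP3R1 IBC (residues 224–604, S1 site included), wild type or point mutant, expressed in E. coli BL21(DE3) (0.5 mM IPTG, 20 h, 15°C). Lysate (~1–10 µg protein) incubated 5 min at 4°C in CLM (pH 7.0, free Ca2+ 220 nM) with 3H-IP3 (0.75–3 nM) and competitor. PEG/γ-globulin precipitation, scintillation counting. Hill fit; Kd by Cheng–Prusoff; ΔpKd from log differences.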

[6] = molecular target: IBC^R568Q fragment of IP3R1 (Rattus norvegicus, UniProt P29994, R568Q); test: Equilibrium-competition 3H-IP3 binding to IBC^R568Q
IBC^R568Q fragment of IP3R1, sequence (P29994 224-604 R568Q): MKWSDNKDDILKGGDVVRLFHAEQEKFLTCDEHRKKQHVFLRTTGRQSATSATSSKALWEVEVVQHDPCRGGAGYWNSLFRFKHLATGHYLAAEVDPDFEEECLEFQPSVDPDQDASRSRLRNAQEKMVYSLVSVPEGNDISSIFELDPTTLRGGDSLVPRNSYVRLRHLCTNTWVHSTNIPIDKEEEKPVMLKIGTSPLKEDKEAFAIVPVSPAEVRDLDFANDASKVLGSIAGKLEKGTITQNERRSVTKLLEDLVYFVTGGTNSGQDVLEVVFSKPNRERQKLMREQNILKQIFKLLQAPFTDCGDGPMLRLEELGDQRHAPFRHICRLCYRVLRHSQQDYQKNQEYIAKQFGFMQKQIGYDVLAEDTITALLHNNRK
Summary of the method: as §2

[7] = molecular target: IBC^R504Q fragment of IP3R1 (Rattus norvegicus, UniProt P29994, R504Q); test: Equilibrium-competition 3H-IP3 binding to IBC^R504Q; conditions: CLM
IBC^R504Q fragment of IP3R1, sequence (P29994 224-604 R504Q): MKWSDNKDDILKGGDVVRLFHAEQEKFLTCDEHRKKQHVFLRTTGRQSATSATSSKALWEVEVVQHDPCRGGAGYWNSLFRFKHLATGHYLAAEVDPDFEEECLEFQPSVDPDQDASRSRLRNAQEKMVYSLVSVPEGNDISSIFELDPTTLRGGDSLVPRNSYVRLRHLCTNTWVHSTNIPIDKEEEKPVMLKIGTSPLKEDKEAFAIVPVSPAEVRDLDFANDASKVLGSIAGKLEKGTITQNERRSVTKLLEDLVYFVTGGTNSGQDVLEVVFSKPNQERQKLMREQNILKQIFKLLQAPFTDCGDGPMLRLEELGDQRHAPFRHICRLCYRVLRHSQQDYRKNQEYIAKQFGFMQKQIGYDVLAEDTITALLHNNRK
Summary of the method: as §2

IP3R = conditions: recalculated from published data; ref Takahashi et al., 1994a,b,c; cited from earlier work

Nc1ncnc2c1ncn2[C@@H]1O[C@H](CO)[C@@H](O[C@H]2O[C@H](CO)[C@@H](OP(=O)(O)O)[C@H](OP(=O)(O)O)[C@H]2O)[C@H]1OP(=O)(O)O [AdA, adenophostin A]
EC50 ([1]; Ca2+ release EC50, DT40 cells expressing wild-type IP3R1): 3 nM
EC50 ([1]; Ca2+ release pEC50 ± SEM, permeabilized DT40-IP3R1 cells, CLM): 3.09 nM
fold more potent than IP3 in functional assays ([1]; CLM): ~12 fold
fold more potent than IP3 in functional assays ([1]; CLM, listed as Adenophostin A): at least 12 fold
Ca2+ release, Release (%) ([1]; maximal Ca2+ release, fraction of ATP-dependent uptake, wild-type IP3R1): 78 ± 3%
Ca2+ release ΔpEC50, IP3 / AdA ([1]; pair IP3 / AdA, DT40-IP3R1 cells): 1.09 ± 0.05
Ca2+ release nHill ± SEM ([1]; permeabilized DT40-IP3R1 cells, CLM): 1.4 ± 0.1
EC50 (IP3R1^R568Q): 20 nM
Relative potency ΔpEC50, R568Q / wild-type IP3R1 (IP3R1^R568Q; Ca2+ release, IP3R1^R568Q vs IP3R1): 0.81 ± 0.07
fold reduction of potency in IP3R1^R568Q cells (IP3R1^R568Q; Ca2+ release, vs wild-type IP3R1): sixfold
Ca2+ release nHill ± SEM (IP3R1^R568Q; IP3R1^R568Q): 1.0 ± 0.2
Release (%) (IP3R1^R568Q; maximal Ca2+ release, IP3R1^R568Q): 53 ± 3%
EC50 (IP3R1^R504Q): 604 nM
Relative potency ΔpEC50, R504Q / wild-type IP3R1 (IP3R1^R504Q; Ca2+ release, IP3R1^R504Q vs IP3R1): 2.29 ± 0.06
Ca2+ release nHill ± SEM (IP3R1^R504Q; IP3R1^R504Q): 1.3 ± 0.2
Release (%) (IP3R1^R504Q; maximal Ca2+ release, IP3R1^R504Q): 61 ± 3%
Binding nHill ± SEM (full-length IP3R1): 1.5 ± 0.1
nHill ± SEM ([2]; CLM): 1.3 ± 0.2
Kd ([2]; Kd, CLM): 3.44 nM
fold greater affinity than IP3 ([2]; TEM): about 15 fold
nHill ± SEM ([2]; TEM): 1.0 ± 0.1
Kd ([2]; pKd ± SEM, TEM): 0.141 nM
Binding ΔpKd, IP3 / AdA ([2]; CLM): 1.14 ± 0.21
Binding ΔpKd, IP3 / AdA ([2]; TEM): 1.18 ± 0.12
Kd [3]: 2.81 nM
nHill ± SEM ([3]; NT^R568Q, TEM): 1.3 ± 0.2
Kd ([4]; Kd): 16.5 nM
nHill ± SEM [4]: 0.9 ± 0.1
fold greater affinity than IP3 [5]: ~20 fold
nHill ± SEM [5]: 1.3 ± 0.3
Kd ([5]; Kd): 0.31 nM
Binding ΔpKd, IP3 / AdA ([5]; pair IP3 / AdA): 1.37 ± 0.07
Kd [6]: 9.48 nM
Relative affinity ΔpKd, R568Q / wild-type IBC ([6]; IBC^R568Q vs IBC, CLM): 1.49 ± 0.11
fold reduction of affinity by the R568Q mutation ([6]; IBC^R568Q vs IBC, CLM): ~30 fold and 31 fold
nHill ± SEM ([6]; IBC^R568Q, CLM): 1.3 ± 0.6
Relative affinity ΔpKd, R504Q / wild-type IBC ([7]; IBC^R504Q vs IBC): 2.55 ± 0.05
fold reduction of affinity by the R504Q mutation ([7]; IBC^R504Q vs IBC): 353 fold
nHill ± SEM ([7]; IBC^R504Q): 1.5 ± 0.2
Kd ([7]; Kd, IBC^R504Q): 149 nM
fold greater affinity than IP3 (IP3R): about 18 fold
